Data published in ChEMBL document CHEMBL1914406, “Inhibitory effect of novel 5-O-acyl juglones on mammalian DNA polymerase activity, cancer cell growth and inflammatory response” (Bioorg Med Chem, 2011).
The source made the active and inactive calls. No cut-off for these calls is given here.

Columns and labels:
[1] = molecular target: Human immunodeficiency virus type 1 reverse transcriptase (Human immunodeficiency virus 1, UniProt Q72547); test: Inhibition of HIV-1 reverse transcriptase using poly(rA)/oligo(dT)18(A/T = 2/1) and dTTP as the DNA template-primer and nucleotide substrate after 60 mins
How it was run: (§1)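 Compound in DMSO, sonicated 30 s. Premixed 0 °C, 10 min with enzyme (0.05 units) in 50 mM Tris-HCl pH 7.5, 1 mM DTT, 50% glycerol, 0.1 mM EDTA, then added to standard reaction mixture. Template-primers: poly(dA)/oligo(dT)18 (2/1) for pols, oligo(dT)18 for TdT, poly(rA)/oligo(dT)18 for HIV-1 RT, with [3H]dTTP. 60 min at 37 °C (Taq 74 °C). Activity relative to no-inhibitor control; mean ± SE of three experiments.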

Homo sapiens = species: Homo sapiens; test: Inhibition of histidine-tagged human DNA polymerase gamma using poly(dA)/oligo(dT)18 (A/T = 2/1) and dTTP as the DNA template-primer and nucleotide substrate at 10 uM after 60 mins; how it was run: as §1
[2] = Cytotoxicity against mouse RAW264.7 cells; format: cell-based; details: read-out: LD50 (the source's name)
RAW264.7 = test: Antiinflammatory activity in mouse RAW264.7 cells assessed as inhibition of LPS-induced TNFalpha secretion at 5 uM treated 30 mins before LPS challenge measured after 24 hrs by ELISA; format: functional, cell-based
How it was run: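 RAW264.7 cells in MEM with 4.5 g/L glucose, 10% FCS, 5 mM L-glutamine, at 37 °C in 5% CO2. Seeded at 5 × 10⁴ cells/well and grown 24 h. Compound (final 1 and 5 µM) given 30 min before 100 ng/mL LPS. After 24 h, TNF-α in the medium measured by ELISA, relative to the no-compound value (100%). Mean ± SE, n = 4.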

DNA polymerase beta = DNA polymerase beta (Rattus norvegicus, UniProt P06766); test: Inhibition of rat pol beta using poly(dA)/oligo(dT)18 (A/T = 2/1) and dTTP as the DNA template-primer and nucleotide substrate after 60 mins; how it was run: as §1
HCT-116 [3] = test: Cytotoxicity against human HCT116 cells by WST-1 assay relative to aphidicolin; format: functional, cell-based
HCT-116 [4] = test: Cytotoxicity against human HCT116 cells by WST-1 assay relative to camptothecin; format: functional, cell-based
HCT-116 [5] = test: Cytotoxicity against human HCT116 cells by WST-1 assay; format: functional, cell-based
How it was run: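 HCT116 colon carcinoma cells (ATCC) grown in McCoy's 5A with 10% FBS, penicillin and streptomycin, 37 °C, 5% CO2. Plated at 1 × 10⁴ cells/well together with compound, which was diluted from a 10 mM DMSO stock into medium (final 0.5% DMSO). Incubated 24 h. Viability read by WST-1, expressed relative to untreated cells.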

[6] = Inhibition of human DNA polymerase delta using poly(dA)/oligo(dT)18 (A/T = 2/1) and dTTP as the DNA template-primer and nucleotide substrate after 60 mins; how it was run: as §1
HCT-116 [7] = test: Cytotoxicity against human HCT116 cells by WST-1 assay relative to etoposide; format: functional, cell-based

In the case of `CCCCCCCCCCCC(=O)Oc1cccc2c1C(=O)C=CC2=O`, the IC50 [1] is reported as > 100 µM, the inhibition (Homo sapiens) is reported as “Active” and the CC50 [2] is reported as > 10 µM. For the same molecule, the Activity (RAW264.7) was “Active” and the IC50 (DNA polymerase beta) was 7.6 µM.
In the case of `CCCCCCCC/C=C\CCCCCCCC(=O)Oc1cccc2c1C(=O)C=CC2=O`, the IC50 [1] is reported as > 100 µM, the Activity (HCT-116 [3]) is reported as “Active” and the Activity (HCT-116 [4]) is reported as “Active”. For the same molecule, the Activity (HCT-116 [5]) was “Active”, the inhibition (Homo sapiens) was “Active” and the IC50 [6] was 740 nM. The CC50 [2] was > 10 µM, the Activity (HCT-116 [7]) was “Active” and the IC50 (DNA polymerase beta) was 11.5 µM.
